PREPL inhibitor = human PREPL enzyme inhibition; Q4J6C6; recombinant PREPL, fluorescence polarization activity-based probe; inhibition, % at 5.96 µM; actives 0.68% (n = 320,000); AID 2751; in the data active means inhibition above about 43%;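 further: 0% = enzyme with DMSO and 100% = wells lacking enzyme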
Target sequence (Q4J6C6 whole entry, looked up): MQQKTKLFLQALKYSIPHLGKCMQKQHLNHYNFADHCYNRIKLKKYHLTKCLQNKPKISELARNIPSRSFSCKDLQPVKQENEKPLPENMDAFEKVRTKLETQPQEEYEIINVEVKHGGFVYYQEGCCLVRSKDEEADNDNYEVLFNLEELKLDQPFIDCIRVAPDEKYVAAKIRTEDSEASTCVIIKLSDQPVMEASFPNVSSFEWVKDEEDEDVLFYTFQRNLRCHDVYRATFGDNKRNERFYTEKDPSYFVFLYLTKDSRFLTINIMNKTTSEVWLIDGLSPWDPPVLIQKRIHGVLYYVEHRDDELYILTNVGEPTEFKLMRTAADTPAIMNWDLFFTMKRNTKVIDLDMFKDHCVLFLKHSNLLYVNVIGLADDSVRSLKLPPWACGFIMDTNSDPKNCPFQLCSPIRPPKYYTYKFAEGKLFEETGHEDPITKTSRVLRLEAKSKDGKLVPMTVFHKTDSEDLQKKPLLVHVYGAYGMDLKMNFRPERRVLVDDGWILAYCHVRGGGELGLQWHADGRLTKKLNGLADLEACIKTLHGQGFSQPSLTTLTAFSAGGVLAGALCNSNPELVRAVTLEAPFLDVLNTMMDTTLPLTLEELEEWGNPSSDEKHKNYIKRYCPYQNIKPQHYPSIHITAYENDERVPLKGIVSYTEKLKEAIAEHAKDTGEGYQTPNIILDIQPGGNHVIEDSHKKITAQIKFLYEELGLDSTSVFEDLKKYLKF
UBC13 polyUb = blocks human UBC13 polyubiquitin chain formation. TR-FRET. inhibition, % at 20 µM. actives 0.47% (n = 330,000). AID 485273; in the data active means inhibition above about 45%, passing the limit was not always enough; inconclusive means no clear call, values can overlap the other calls
ALR H2O2 inh = human ALR oxidase inhibition via reduced H2O2 | P55789 | purified ALR, DTT oxidation, H2O2 HRP-luminol luminescence | inhibition, % (no concentration beside the values) | actives 3.8% (n = 290,000) | AID 485317;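 active means mean replicate inhibition above about 79%, with every replicate also reaching it, limit read from the data; inconclusive means only one of the two criteria met; inactive means mean below limit and not every replicate reaching it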
RBBP9 inh = inhibitors of human serine hydrolase RBBP9 | O75884 | actives 0.2% (n = 220,000) | AID 1515 | inhibition, % at 7.94 µM | recombinant RBBP9, FP-Rh probe fluorescence polarization;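 active means inhibition above the campaign mean of all tested compounds plus 3 SD, cut at about 14% in these data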;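 further: plate controls were DMSO wells with RBBP9 for no effect and wells lacking RBBP9 protein for full effect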
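Test system – recombinant human RBBP9 · Input – RBBP9 2.5 µM in dispensing solution, pre-mixing · Medium – Tris buffer pH 8.0, NaCl, Pluronic · Schedule – preincubation 30 min plus labeling 45 min at 25 °C · Measured by – fluorescence polarization · Measure – % inhibition · Controls – DMSO and no-protein wells · Replicates – one well per compound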
UBC9 SUMO inh = SUMOylation inhibition. AID 2006. inhibition, % at 35 µM. HTRF SUMOylation assay, SAE1/SAE2 + UBC9, in vitro. actives 0.36% (n = 290,000). P63279; in the data active means inhibition above about 50%, passing the limit was not always enough; inconclusive means no clear call, values can overlap the other calls
Rin1 Abl inh = inhibitors of human Rin1-Abl protein interaction. AID 588664. inhibition, % at 7.35 µM. P00519+Q13671. TR-FRET Rin1/Abl binding, biochemical. actives 0.4% (n = 360,000); in the data active means inhibition above about 5%, passing the limit was not always enough
* = called active by the depositor. A selection: hits, their analogues and other compounds. The true share with any hit is near 4.3%.

CC1Cc2nc(SCC(=O)N3CCc4ccccc43)n(C)c(=O)c2S1 (centres undefined) was read as PREPL inhibitor 33, UBC13 polyUb 4, ALR H2O2 inh 98*, RBBP9 inh -3, UBC9 SUMO inh 1 and Rin1 Abl inh -1.
COc1ccc(Cn2ccnc2SCC(=O)Nc2cccc(NC(C)=O)c2)cc1 was read as PREPL inhibitor -8, UBC13 polyUb -7, ALR H2O2 inh 98*, RBBP9 inh -13, UBC9 SUMO inh -4 and Rin1 Abl inh -2.
COC(=O)c1ccccc1NC(=O)CSCC(=O)Nc1ccc(F)cc1 was read as PREPL inhibitor 15, UBC13 polyUb 6, ALR H2O2 inh -10, RBBP9 inh 1, UBC9 SUMO inh -6 and Rin1 Abl inh -5.
For O=C(O)c1cccnc1Sc1ccc(Br)cc1 the results were PREPL inhibitor 3, UBC13 polyUb 1, ALR H2O2 inh 4, UBC9 SUMO inh 11 and Rin1 Abl inh 0.
Screening Cc1ccccc1N(C(=O)c1snc(C(N)=O)c1N)C(C(=O)NCc1ccccc1)c1ccc(O)cc1 (centres undefined) returned PREPL inhibitor 18, UBC13 polyUb 16, UBC9 SUMO inh -6 and Rin1 Abl inh 0.
Screening Cc1ccccc1OCCn1cc(C(=S)N2CCN(C)CC2)c2ccccc21 returned PREPL inhibitor 59*, UBC13 polyUb 26, ALR H2O2 inh -24, RBBP9 inh 3, UBC9 SUMO inh -7 and Rin1 Abl inh 0.
For Cc1oc2c(CN3CCCCC3C)c(O)ccc2c(=O)c1-c1ccccc1 (centres undefined) the results were PREPL inhibitor -6, UBC13 polyUb 14, ALR H2O2 inh -25, UBC9 SUMO inh 32 and Rin1 Abl inh 1.
`CCCCCCCC(=O)Nc1ccc(C(=O)N/N=C/c2cccc([N+](=O)[O-])c2)cc1` gave PREPL inhibitor 11, UBC13 polyUb -25, ALR H2O2 inh -4, RBBP9 inh -4, UBC9 SUMO inh 50* and Rin1 Abl inh -2.
Screening CCC(C)(C)c1nnc(NC(=O)CCC2CCCCC2)s1 returned PREPL inhibitor -2, UBC13 polyUb 1, ALR H2O2 inh 11 and Rin1 Abl inh -1.
Screening O=C1S/C(=C/c2ccccc2)C(=O)N1CC(O)Cn1c2ccccc2c2ccccc21 (centres undefined) returned PREPL inhibitor 17, UBC13 polyUb -9, ALR H2O2 inh -4, RBBP9 inh 1, UBC9 SUMO inh 6 and Rin1 Abl inh -3.
Screening O=S(=O)(Nc1ncnc2sc3c(c12)CCC3)c1ccc(Cl)s1 returned PREPL inhibitor 2, UBC13 polyUb -10, ALR H2O2 inh 12, RBBP9 inh -2, UBC9 SUMO inh 1 and Rin1 Abl inh -1.
`CCOC(=O)c1c(N)sc2c1C1CCN2CC1` gave PREPL inhibitor 1, UBC13 polyUb -4, ALR H2O2 inh 98*, RBBP9 inh -1, UBC9 SUMO inh -6 and Rin1 Abl inh 0.
Screening O=C(OCC(=O)N1CCN(c2ccccc2)CC1)c1ccc(Cl)nc1 returned PREPL inhibitor 11, UBC13 polyUb 0, ALR H2O2 inh 97* and Rin1 Abl inh 3.
Screening Oc1ccc(-c2cn3ccccc3n2)cc1 returned PREPL inhibitor -4, UBC13 polyUb 11, ALR H2O2 inh 99*, RBBP9 inh -3, UBC9 SUMO inh 1 and Rin1 Abl inh -4.
For COc1cc(/C=N/NC(=O)CCc2ccccc2)ccc1O the results were PREPL inhibitor -3, UBC13 polyUb 6, ALR H2O2 inh 99*, RBBP9 inh 2, UBC9 SUMO inh 2 and Rin1 Abl inh 0.
Cc1cc(C)n(-c2cc(O)c(-n3nc(C)cc3C)cc2O)n1 was read as PREPL inhibitor 3, UBC13 polyUb -2, ALR H2O2 inh 89*, RBBP9 inh -12, UBC9 SUMO inh 17 and Rin1 Abl inh -2.
Screening O=C(CN(Cc1ccc(F)cc1)C(=O)CNS(=O)(=O)c1ccc(Cl)cc1)NCC1CCCO1 (centres undefined) returned PREPL inhibitor -1, UBC13 polyUb -6, UBC9 SUMO inh -9 and Rin1 Abl inh -2.
For O=C1CCC(=O)c2ccc3c4c(ccc1c24)CC3 the results were Rin1 Abl inh -7.
CCOC(=O)c1c(S(=O)(=O)NCCCc2ccco2)c(C)n(C)c1C was read as PREPL inhibitor 4, UBC13 polyUb -3, ALR H2O2 inh 4, UBC9 SUMO inh 5 and Rin1 Abl inh 3.
CCCNC(=O)C1(C)CCN(C(=O)c2ccc3c(c2)CCO3)C1 (centres undefined) was read as Rin1 Abl inh 2.
COc1ccc(N2CCN(CC(=O)Nc3cccc(S(=O)(=O)N4CCOCC4)c3)CC2)cc1 was read as PREPL inhibitor 8, UBC13 polyUb 3, ALR H2O2 inh 78*, RBBP9 inh 2, UBC9 SUMO inh -9 and Rin1 Abl inh 0.
CCn1c(N)c(C(=O)NCc2cccnc2)sc1=S was read as PREPL inhibitor 9, UBC13 polyUb -8, ALR H2O2 inh 99*, RBBP9 inh 0, UBC9 SUMO inh -19 and Rin1 Abl inh -4.
CC(C)(C)/C(O)=C(/C#N)c1nc2ccccc2[nH]1 was read as PREPL inhibitor 13, UBC13 polyUb 2, ALR H2O2 inh 1, RBBP9 inh 1, UBC9 SUMO inh -18 and Rin1 Abl inh -4.
COc1ccc(N2CCN(C(CNC(=O)CC(C)(C)C)c3ccc4c(c3)OCO4)CC2)cc1 (centres undefined) was read as PREPL inhibitor 10, UBC13 polyUb -7, ALR H2O2 inh 82*, UBC9 SUMO inh -10 and Rin1 Abl inh 1.
`COc1ccc(OC)c(NC(=O)c2cccc(N3C(=O)C4C5C=CC(C6CC56)C4C3=O)c2)c1` (centres undefined) gave PREPL inhibitor 3, UBC13 polyUb 4 and Rin1 Abl inh 4.
C/C(=N\Nc1nc2ccccc2[nH]1)c1ccc(C)o1 was read as PREPL inhibitor 12, UBC13 polyUb -10, ALR H2O2 inh 99*, RBBP9 inh -4, UBC9 SUMO inh 0 and Rin1 Abl inh -4.
Cn1c(=O)c2c(ncn2CC(=O)OCC(=O)c2ccc(F)c(F)c2)n(C)c1=O was read as PREPL inhibitor 0, UBC13 polyUb -3, ALR H2O2 inh -5, UBC9 SUMO inh 12 and Rin1 Abl inh -1.
`Nc1cc(=O)[nH]c(SCC(=O)Nc2ccc(Cl)c(Cl)c2)n1` gave PREPL inhibitor -25, UBC13 polyUb 3, ALR H2O2 inh -7, RBBP9 inh -4, UBC9 SUMO inh 30 and Rin1 Abl inh -7.
Screening CCn1cnc2cc(NCc3ccc(C)cc3)ccc21 returned PREPL inhibitor 14, UBC13 polyUb -5, ALR H2O2 inh 87*, RBBP9 inh -5, UBC9 SUMO inh 30 and Rin1 Abl inh 6.
For CCN1C(=O)C(=O)N(CC(=O)N2CCN(c3ccccc3)CC2)C1=O the results were PREPL inhibitor 3, UBC13 polyUb 0, ALR H2O2 inh 36 and Rin1 Abl inh -2.
Screening O=[N+]([O-])c1ccccc1Oc1ccccc1Cl returned PREPL inhibitor -16, UBC13 polyUb 4, ALR H2O2 inh -3, RBBP9 inh -3, UBC9 SUMO inh 27 and Rin1 Abl inh 1.
Screening COc1cc(C(=O)N/N=C/c2cc([N+](=O)[O-])cs2)cc(OC)c1OC returned PREPL inhibitor 15, UBC13 polyUb -15, ALR H2O2 inh 15, RBBP9 inh -9, UBC9 SUMO inh 68* and Rin1 Abl inh -2.
